According to ChEMBL document CHEMBL1127496, “The structural basis of camptothecin interactions with human serum albumin: impact on drug stability” (J Med Chem, 1994):

How the values were obtained:
[1] = Half-life in PBS buffer solution in the absence of human serum albumin; type: ADME; details: PBS buffer without human serum albumin
Summary of the method: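 Lactone hydrolysis at 1 μM drug in PBS pH 7.40 ± 0.05, 37 °C, with or without 290 μM HSA. Aliquots taken at mixing and every 5 min, diluted in water, then run on C18 reversed-phase HPLC with fluorescence detection of lactone and carboxylate. t1/2 from nonlinear least-squares fit of lactone decay. At least three independent kinetic runs.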

[2] = Half-life in PBS buffer solution in the presence of human serum albumin; type: ADME; details: PBS buffer with human serum albumin
[3] = Excited-state lifetime value for free lactone form of compound in solution; type: ADME
Summary of the method: (§1)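 Phase-shift fluorescence lifetime, 30 MHz modulated excitation, no polarizers, long-pass emission filters. Measured on 20 μM lactone or carboxylate form in HSA-free PBS, pH 7.40 ± 0.05, 37 °C. Carboxylate made by mixing DMSO stock 1:1 with PBS pH 10.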

[4] = organism: Homo sapiens; assay: Excited-state lifetime value for carboxylate form of compound bound to human serum albumin; type: ADME; details: in vitro
Summary of the method: (§2)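 Phase-shift lifetimes, 30 MHz modulation, no polarizers, long-pass emission filters, in PBS pH 7.4 at 37 °C. Drug 20 μM (lactone or carboxylate form) titrated with HSA. Lifetimes corrected for HSA background (τH 3.2 ns, fH weighting). Bound lifetime τB extrapolated to infinite HSA by nonlinear least-squares fit to τC = τB + b·exp(−c[HSA]). Triplicate runs.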

[5] = organism: Homo sapiens; assay: Excited-state lifetime value for lactone form of compound bound to human serum albumin; type: ADME; summary of the method: as §2
[6] = Excited-state lifetime value for free carboxylate form of compound in solution; type: ADME; summary of the method: as §1
[7] = target: T1, Albumin (Homo sapiens, UniProt P02768); assay: Association constant for the binding of the carboxylate form to human serum albumin;(M aa)e-1
T1 sequence (P02768 whole entry): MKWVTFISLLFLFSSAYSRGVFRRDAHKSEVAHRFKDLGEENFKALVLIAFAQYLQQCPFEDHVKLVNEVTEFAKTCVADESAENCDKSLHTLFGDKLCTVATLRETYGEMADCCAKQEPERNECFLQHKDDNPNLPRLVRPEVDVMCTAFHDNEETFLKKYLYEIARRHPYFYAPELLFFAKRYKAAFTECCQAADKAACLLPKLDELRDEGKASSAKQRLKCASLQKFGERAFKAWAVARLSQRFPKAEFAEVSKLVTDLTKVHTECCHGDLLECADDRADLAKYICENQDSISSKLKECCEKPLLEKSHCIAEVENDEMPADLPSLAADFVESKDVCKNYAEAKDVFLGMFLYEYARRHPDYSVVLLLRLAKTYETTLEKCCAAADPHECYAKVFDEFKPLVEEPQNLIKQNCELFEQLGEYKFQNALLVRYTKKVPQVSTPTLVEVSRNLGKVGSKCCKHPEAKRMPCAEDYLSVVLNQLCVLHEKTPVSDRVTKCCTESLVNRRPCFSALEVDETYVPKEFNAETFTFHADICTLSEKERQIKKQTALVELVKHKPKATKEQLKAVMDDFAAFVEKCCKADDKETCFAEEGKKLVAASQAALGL
Summary of the method: (§3)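 Fluorescence lifetime titration in PBS, pH 7.40 ± 0.05, 37 °C. Total drug 20 μM, lactone or carboxylate form (carboxylate stock made by mixing DMSO stock 1:1 with PBS pH 10), titrated with varying HSA. Phase-shift lifetimes at 30 MHz modulation. Free fraction (τ − τB)/(τF − τB) plotted against log amino-acid residue concentration. K and n obtained by nonlinear least-squares fit to K = [Db]/([Df][aa]^n).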

[8] = target: T1, Albumin; assay: Binding parameter of the carboxylate form to human serum albumin; n value; summary of the method: as §3
[9] = target: T1, Albumin; assay: Association constant for the binding of the lactone form to human serum albumin;(M aa)e-1; summary of the method: as §3
[10] = target: T1, Albumin; assay: Binding parameter of the lactone form to human serum albumin; n value; summary of the method: as §3

Compound	half-life [1] [min]	half-life [2] [min]	T free [3] [ns]	T bound [4] [ns]	T bound [5] [ns]	T free [6] [ns]	K [7]	Activity [8]	K [9]	Activity [10]
CCc1c2c(nc3ccc(C4CCN(C(=O)OC)CC4)cc13)-c1cc3c(c(=O)n1C2)COC(=O)C3(O)CC (stereo not drawn)	25.6	29	3.7	4	3.7	4				
CCC1(O)C(=O)OCc2c1cc1n(c2=O)Cc2cc3c(Cl)c4c(cc3nc2-1)OCO4 (stereo not drawn)	34.6	16.9	1.9	1.1	1.9	2.5	1200 1/Maa	1.6		
CC[C@@]1(O)C(=O)OCc2c1cc1n(c2=O)Cc2cc3c(CN(C)C)c(O)ccc3nc2-1 [TOPOTECAN]	22.8	28.9	6	6.1	6	6.1				
CCc1c2c(nc3ccc(O)cc13)-c1cc3c(c(=O)n1C2)COC(=O)[C@]3(O)CC [7-ETHYL-10-HYDROXYCAMPTOTHECIN]	19.9									
CCC1(O)C(=O)OCc2c1cc1n(c2=O)Cc2cc3cc4c(cc3nc2-1)OCO4 (stereo not drawn)	31.7	20.7	2	1.3	1.3	2.4	2200 1/Maa	1.7	10 1/Maa	1.3
CC[C@@]1(O)C(=O)OCc2c1cc1n(c2=O)Cc2cc3c(N)cccc3nc2-1 [9-AMINOCAMPTOTHECIN]	17.9	23.4								
CC[C@@]1(O)C(=O)OCc2c1cc1n(c2=O)Cc2cc3cc(O)ccc3nc2-1 [HYDROXYCAMPTOTHECIN]	22.1	21.1	4	5.5	5.4	4	260 1/Maa	1.7	130 1/Maa	1.7
CC[C@@]1(O)C(=O)OCc2c1cc1n(c2=O)Cc2cc3ccccc3nc2-1 [CAMPTOTHECIN]	23.8	12.5	4.2	1.3	2.7	4.3	4700 1/Maa	2.3	30 1/Maa	1.8
